From ChEMBL document CHEMBL1212766, “Dose escalation study of the safety, tolerability, and pharmacokinetics of nemonoxacin (TG-873870), a novel potent broad-spectrum nonfluorinated quinolone, in healthy volunteers” (Antimicrob Agents Chemother, 2010)
In brackets after ≈: the same amount, converted by molar mass.

Legend:
[1] = test system: Homo sapiens; assay: Toxicity in healthy human assessed as occurrence of erythema at 125 […], po; type: organism-based; design: route oral; conditions: in vivo
[2] = test system: Homo sapiens; assay: Toxicity in healthy human assessed as occurrence of pruritus at 50 […], po; type: organism-based; design: route oral; conditions: in vivo
[3] = test system: Homo sapiens; assay: Toxicity in healthy human assessed as occurrence of pruritus at 500 […], po; type: organism-based; design: route oral; conditions: in vivo
[4] = test system: Homo sapiens; assay: Toxicity in healthy human assessed as occurrence of erythema at 25 […], po; type: organism-based; design: route oral; conditions: in vivo
[5] = test system: Homo sapiens; assay: Toxicity in healthy human assessed as occurrence of erythema at 50 […], po; type: organism-based; design: route oral; conditions: in vivo
[6] = test system: Homo sapiens; assay: Toxicity in healthy human assessed as occurrence of headache at 25 […], po; type: organism-based; design: route oral; conditions: in vivo
[7] = test system: Homo sapiens; assay: Toxicity in healthy human assessed as occurrence of headache at 50 […], po; type: organism-based; design: route oral; conditions: in vivo
[8] = test system: Homo sapiens; assay: Toxicity in healthy human assessed as occurrence of headache at 500 […], po; type: organism-based; design: route oral; conditions: in vivo
[9] = test system: Homo sapiens; assay: Toxicity in healthy human assessed as occurrence of oral hypoesthesia at 50 […], po; type: organism-based; design: route oral; conditions: in vivo
[10] = test system: Homo sapiens; assay: Toxicity in healthy human assessed as occurrence of oral hypoesthesia at 125 […], po; type: organism-based; design: route oral; conditions: in vivo
[11] = test system: Homo sapiens; assay: Toxicity in healthy human assessed as occurrence of oral hypoesthesia at 500 […], po; type: organism-based; design: route oral; conditions: in vivo
[12] = test system: Homo sapiens; assay: Toxicity in healthy human assessed as occurrence of oral hypoesthesia at 1500 […], po; type: organism-based; design: route oral; conditions: in vivo
[13] = test system: Homo sapiens; assay: Toxicity in healthy human assessed as occurrence of abdominal pain at 250 […], po; type: organism-based, Abdomen; design: route oral; conditions: in vivo
How it was run: (§1)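 Double-blind, placebo-controlled single ascending oral dose; two placebo and six active subjects per cohort. Adverse events were recorded throughout the dosing period and at follow-up, with confinement to 96 h after dosing. Results are reported as number and percentage of subjects with the event (n/N × 100).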

[14] = test system: Homo sapiens; assay: Toxicity in healthy human assessed as occurrence of abdominal pain at 500 […], po; type: organism-based, Abdomen; design: route oral; conditions: in vivo; how it was run: as §1
[15] = test system: Homo sapiens; assay: Toxicity in healthy human assessed as occurrence of nausea at 500 […], po; type: organism-based; design: route oral; conditions: in vivo
[16] = test system: Homo sapiens; assay: Toxicity in healthy human assessed as occurrence of ear pain at 25 […], po; type: organism-based; design: route oral; conditions: in vivo
[17] = test system: Homo sapiens; assay: Toxicity in healthy human assessed as occurrence of ear pain at 125 […], po; type: organism-based; design: route oral; conditions: in vivo
[18] = test system: Homo sapiens; assay: Toxicity in healthy human assessed as occurrence of ear pain at 500 […], po; type: organism-based; design: route oral; conditions: in vivo
[19] = test system: Homo sapiens; assay: AUC (0 to infinity) in healthy human at 25 […], po administered as single dose; type: ADME, organism-based, Plasma; design: time infinity, route oral; conditions: in vivo
[20] = Terminal phase elimination half-life in healthy human at 25 […], po administered single dose; type: ADME, organism-based; design: route oral; conditions: in vivo
How it was run: (§2)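 After one fasted oral dose (six healthy subjects per cohort), plasma was sampled from 0.5 to 96 h and assayed by LC-MS/MS (LLOQ 5 ng/ml). λz came from least-squares regression on at least the last three log-concentration points, and t1/2 = 0.693/λz. Values are means (SD).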

[21] = Terminal phase elimination half-life in healthy human at 125 […], po administered single dose; type: ADME, organism-based; design: route oral; conditions: in vivo; how it was run: as §2
[22] = Terminal phase elimination half-life in healthy human at 250 […], po administered single dose; type: ADME, organism-based; design: route oral; conditions: in vivo; how it was run: as §2
[23] = Terminal phase elimination half-life in healthy human at 500 […], po administered single dose; type: ADME, organism-based; design: route oral; conditions: in vivo; how it was run: as §2
[24] = test system: Homo sapiens; assay: Clearance in healthy human at 50 […], po administered as single dose; type: ADME, organism-based; design: route oral; conditions: in vivo
How it was run: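 Randomized, double-blind, placebo-controlled single ascending oral dose in fasted healthy subjects (six on drug per cohort, with 240 ml water). Plasma sampled predose through 96 h and assayed by validated LC-MS/MS over 5–5,000 ng/ml. Oral clearance (CL_o) came from noncompartmental analysis, with AUC_0-∞ from linear trapezoids plus C_last/λz. Values are means (SD).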

[25] = test system: Streptococcus pneumoniae; assay: Antimicrobial activity against penicillin-intermediate Streptococcus pneumoniae; type: functional
[26] = test system: Streptococcus pneumoniae; assay: Antimicrobial activity against penicillin-resistant Streptococcus pneumoniae; type: functional
[27] = test system: Staphylococcus aureus; assay: Antimicrobial activity against methicillin-sensitive Staphylococcus aureus; type: functional
[28] = test system: Streptococcus pneumoniae; assay: Ratio of fAUC to MIC90 for penicillin-resistant Streptococcus pneumoniae; type: functional
How it was run: (§3)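 Fasted healthy adults got a single oral 500 mg dose with 240 ml water. Plasma was sampled predose to 96 h and assayed by LC-MS/MS (5–5,000 ng/ml). Cmax was read from individual profiles, and AUC0-∞ came from linear trapezoid plus extrapolation. Free fraction was measured by ultrafiltration (30,000 MWCO) of 0.5 and 6 h plasma. Free exposure was divided by the isolate MIC90.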

[29] = test system: Staphylococcus aureus; assay: Ratio of fAUC to MIC90 for methicillin-sensitive Staphylococcus aureus; type: functional; how it was run: as §3
[30] = test system: Staphylococcus aureus; assay: Ratio of fAUC to MIC90 for methicillin-resistant Staphylococcus aureus; type: functional; how it was run: as §3
[31] = test system: Streptococcus pneumoniae; assay: Ratio of fCmax to MIC90 for Streptococcus pneumoniae; type: functional; how it was run: as §3
[32] = test system: Streptococcus pneumoniae; assay: Ratio of fCmax to MIC90 for penicillin-intermediate Streptococcus pneumoniae; type: functional; how it was run: as §3
[33] = test system: Staphylococcus aureus; assay: Ratio of fCmax to MIC90 for methicillin-sensitive Staphylococcus aureus; type: functional; how it was run: as §3
[34] = Tmax in healthy human at 50 mg, po administered as single dose; conditions: in vivo
[35] = Cmax in healthy human at 125 mg, po administered as single dose; conditions: in vivo
[36] = Cmax in healthy human at 250 mg, po administered as single dose; conditions: in vivo
[37] = Tmax in healthy human at 125 mg, po administered as single dose; conditions: in vivo
[38] = test system: Homo sapiens; assay: Clearance in healthy human at 1000 mg, po administered as single dose; conditions: in vivo
[39] = Renal clearance in healthy human at 25 mg, po administered as single dose; conditions: in vivo, read-out: CL_renal (converted)
[40] = Renal clearance in healthy human at 125 mg, po administered as single dose; conditions: in vivo, read-out: CL_renal (converted)
[41] = test system: Homo sapiens; assay: AUC (0 to infinity) in healthy human at 1000 mg, po administered as single dose; conditions: in vivo
[42] = test system: Homo sapiens; assay: AUC (0 to infinity) in healthy human at 1500 mg, po administered as single dose; conditions: in vivo
[43] = test system: Homo sapiens; assay: Terminal volume of distribution in healthy human at 50 mg, po administered as single dose; conditions: in vivo
[44] = test system: Homo sapiens; assay: Terminal volume of distribution in healthy human at 1500 mg, po administered as single dose; conditions: in vivo
[45] = Terminal phase elimination half-life in healthy human at 1000 mg, po administered single dose; conditions: in vivo
[46] = Clearance in healthy human assessed as recovery of unchanged drug in urine at 500 mg, po administered as single dose; conditions: read-out: Recovered in urine

With `COc1c(N2C[C@@H](C)C[C@H](N)C2)ccc2c(=O)c(C(=O)O)cn(C3CC3)c12` [NEMONOXACIN] the Activity [1] was 0%, the Activity [2] was 17% and the Activity [3] was 0%. The Activity [4] was 0%, the Activity [5] was 0% and the Activity [6] was 0%. The Activity [7] was 0%, the Activity [8] was 0% and the Activity [9] was 0%. The Activity [10] was 0%, the Activity [11] was 0% and the Activity [12] was 0%. The Activity [13] was 0%, the Activity [14] was 0% and the Activity [15] was 0%. For the same compound, the Activity [16] was 0%, the Activity [17] was 0% and the Activity [18] was 0%. It also gave an AUC [19] of 1190 ng·h/mL, a half-life [20] of 9.71 h and a half-life [21] of 11.1 h. It also gave a half-life [22] of 10.9 h, a half-life [23] of 14.8 h and a CL [24] of 3.83 mL/min/kg. It also gave an MIC90 [25] of 0.015 µg/mL (≈ 0.0404 µM), an MIC90 [26] of 0.03 µg/mL (≈ 0.0808 µM) and an MIC90 [27] of 0.12 µg/mL (≈ 0.323 µM). It also gave a Ratio [28] of 906, a Ratio [29] of 227 and a Ratio [30] of 453. It also gave a Ratio [31] of 191, a Ratio [32] of 191 and a Ratio [33] of 24. For the same compound, the Tmax [34] was 1.08 h, the Cmax [35] was 1220 ng/mL and the Cmax [36] was 2400 ng/mL. For the same compound, the Tmax [37] was 0.75 h, the CL [38] was 3.67 mL/min/kg and the CL renal [39] was 3 mL/min/kg. For the same compound, the CL renal [40] was 1.33 mL/min/kg, the AUC [41] was 63310 ng·h/mL and the AUC [42] was 117840 ng·h/mL. The Vbeta [43] was 2.78 L/kg, the Vbeta [44] was 3.42 L/kg and the half-life [45] was 16.4 h. The dose excreted [46] was 34.1%.
